Measured values from paper PMC4871731 (Nature chemical biology, 2016).
Peptide text beside a SMILES is read from it. * marks the point of attachment. Cbz = O=C(OCc1ccccc1)*

What was measured:
[1] = biological target: T1, human CLRN1^N48K (Homo sapiens, UniProt P58418, N48K); test: Combined treatment with cycloheximide and washout; assay type: cell-based; conditions: for levels of CLRN1^N48K after 6 h treatment (T0): D6 cells, vs DMSO, bortezomib 50 nM, MG132 50 µM, O03 16.8 µM
T1 sequence (P58418 1-232 N48K): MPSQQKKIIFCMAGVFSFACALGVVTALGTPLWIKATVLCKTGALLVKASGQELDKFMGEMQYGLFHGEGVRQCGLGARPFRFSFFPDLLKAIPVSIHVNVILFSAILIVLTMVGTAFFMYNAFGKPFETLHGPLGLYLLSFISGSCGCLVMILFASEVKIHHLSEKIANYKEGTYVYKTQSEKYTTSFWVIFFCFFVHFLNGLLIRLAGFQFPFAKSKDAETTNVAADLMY
In short: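 D6 cells at 70% confluency were treated 6 h with bortezomib (50 nM), MG132 (50 µM) or test compound (16.8 µM); […]. Cells were then cultured 6 h more in 100 µM cycloheximide with or without the same agent. In the washout arm, compound-pretreated cells were washed and held 6 h in cycloheximide without compound. Read-out was CLRN1N48K by immunoblot.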

[2] = biological target: T1, human CLRN1^N48K; test: Immunoblotting of CLRN1N48K in D6 cells; assay type: cell-based; conditions: 24 h, O03 16.8 µM, B03 16.8 and 1.68 µM, bortezomib 50 nM
In short: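 D6 cells at 70% confluency were treated for 24 h with bortezomib (50 nM) or test compounds at 16.8 µM (one also at 1.68 µM), with DMSO at 0.25% (v/v) final. Lysates were then immunoblotted for CLRN1N48K.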

[3] = tested on: CLRN1 mRNA; test: Reverse transcription and quantitative PCR in D6 cells; assay type: cell-based, human; conditions: 24 h, O03 16.8 µM, bortezomib 50 nM
In short: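 D6 cells at 70% confluency were treated in triplicate for 24 h with 50 nM bortezomib, 16.8 µM test compound, or 0.25% DMSO. Total RNA was isolated with TRIzol. 5 µg RNA was DNase I-treated and reverse-transcribed with M-MLV using a mix of dT12, dT15 and dT18 primers (10 µM each), followed by quantitative PCR.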

[4] = tested on: human CLRN1^N48K-Venus; test: Dual color; assay type: cell-based; conditions: 16.8 µM test compound or 50 nM bortezomib, 24 h, vs no treatment
In short: (§1)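 Cell line stably co-expressing CLRN1N48K-Venus-1D4 and DsRed-Express-DR, grown to 70% confluency. Treatment was 16.8 µM test compound in triplicate for 24 h, with 50 nM bortezomib as positive and DMSO as negative control. Cells were fixed in 4% formaldehyde, washed with PBS and imaged by inverted fluorescence microscopy. Venus and DsRed intensities were quantified in 15 equal-sized cell-containing regions per well, three wells per treatment.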

[5] = biological target: T1, human CLRN1^N48K; test: Automated HTS, D6 cell-based immunofluorescence assay; conditions: D6 cell line, 25 nM
In short: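 Primary screen of about 50,000 library compounds. Cells were fixed in 4% formaldehyde for 20 min, washed with PBST and stained with anti-HA for 90 min at room temperature. Fluorescence intensity per cell area came from six images per well and was normalised per plate to bortezomib and untreated controls to give percent activity.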

[6] = tested on: DsRed-Express-DR (reporter for proteasome-mediated protein degradation); test: Dual color; assay type: cell-based; conditions: 16.8 µM test compound or 50 nM bortezomib, 24 h, vs no treatment
In short: as §1

[7] = biological target: T1, human CLRN1^N48K; test: Effect of HSP90 inhibition on CLRN1N48K expression; assay type: cell-based; conditions: D6 cells, 17-AAG 20 µM applied alone
In short: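 D6 cells were treated for 24 h with 20 µM 17-AAG, test compound (2.90 µM), 50 nM bortezomib, or DMSO vehicle. In one arm, cells were pre-incubated 6 h with 17-AAG before test compound was added for 24 h. Cells were then harvested for CLRN1N48K immunoblotting.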

## CC(C)C[C@@H](C=O)NC(=O)[C@H](CC(C)C)NC(=O)[C@H](CC(C)C)NC(=O)OCc1ccccc1 [MG132] (Cbz-Leu-Leu-Leu-aldehyde)
[1]
  levels of CLRN1^N48K after 6 h treatment (T0): increased levels of CLRN1^N48K

## C[C@@H]1C[C@@H]([C@H](O)CC2CC(=O)NC(=O)C2)C(=O)[C@@H](C)C1 [cycloheximide]
[1]; 100 µM cycloheximide
  synthesis of CLRN1^N48K: confirmed to inhibit the synthesis of CLRN1^N48K

## CC(C)C[C@H](NC(=O)[C@H](Cc1ccccc1)NC(=O)c1cnccn1)B(O)O [bortezomib]
[2]
  CLRN1^N48K level by immunoblotting: increased dramatically
[3]
  CLRN1^N48K mRNA level: not affected
[4]
  Venus fluorescence: increased both Venus and DsRed
[5]
  amount of CLRN1^N48K: increased amount
[6]
  DsRed fluorescence: increased both Venus and DsRed
[1]; 6 h compound, washout, then 6 h with cycloheximide without compound
  stability of CLRN1^N48K after washout: effective in stabilizing and protecting CLRN1^N48K from degradation
[1]
  levels of CLRN1^N48K after 6 h treatment (T0): increased levels of CLRN1^N48K

## C=CCNC1=C2C[C@@H](C)C[C@H](OC)[C@H](O)[C@@H](C)/C=C(\C)[C@H](OC(N)=O)[C@@H](OC)/C=C\C=C(/C)C(=O)NC(=CC1=O)C2=O [17-AAG, 17-N-allylamino-17-demethoxygeldanamycin]
[7]
  amount of CLRN1^N48K: did not alter the amount of CLRN1^N48K
